Screening results as filed in PubChem BioAssay.
Shown are actives, neighbours in structure and some others; about 3.8% of the full set was active somewhere.
CHO parental Ca – counter-screen for OX1R antagonists: effect in parental CHO cells. parental CHO-K1, ATP-induced calcium, Fluo-8 fluorescence. 330,000 tested, 0.63% active. AID 463079. inhibition, % at 5.6 µM;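 active = inhibition above that plate's mean sample inhibition plus 3 SD, cut at about 26% in these data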
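test system = CHO parental line | reagent = ATP stimulus | measured by = intracellular calcium via Fluo-8 no-wash fluorescent dye | control set = ATP and no-ATP DMSO wells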
OX1R antag-1 – human HCRTR1 antagonism; O43613; CHO/OX1R cells, Fluo-8 calcium fluorescence, orexin A; inhibition, % at 5 µM; 330,000 tested, 0.43% active; AID 434989;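 active = inhibition above its plate's threshold, mean inhibition of all tested compounds on the plate plus 3 SD, cut at about 37% in these data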
Target sequence (O43613 whole entry, looked up): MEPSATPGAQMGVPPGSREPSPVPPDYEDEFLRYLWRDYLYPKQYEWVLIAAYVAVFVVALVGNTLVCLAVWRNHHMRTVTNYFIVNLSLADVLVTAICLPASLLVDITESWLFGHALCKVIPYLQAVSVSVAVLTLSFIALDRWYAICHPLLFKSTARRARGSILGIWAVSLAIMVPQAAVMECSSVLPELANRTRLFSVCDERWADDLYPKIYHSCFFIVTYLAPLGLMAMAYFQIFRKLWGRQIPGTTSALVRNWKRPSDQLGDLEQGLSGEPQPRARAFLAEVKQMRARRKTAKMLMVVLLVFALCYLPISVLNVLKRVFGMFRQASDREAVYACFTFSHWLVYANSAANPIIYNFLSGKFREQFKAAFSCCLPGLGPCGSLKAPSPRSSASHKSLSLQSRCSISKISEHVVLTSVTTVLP
MPTP block – blocks calcium-induced mitochondrial swelling | 360,000 tested, 1.4% active | inhibition, % at 10 µM | isolated mouse mitochondria, Ca2+ swelling absorbance, 30 min;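 active = inhibition of 50% or more, scaled per plate between neutral and stimulator controls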
OX1R antag-2 – OX1R (human) antagonism; O43613; OX1R-expressing cells, FRET antagonist read-out; inhibition, % at 6.6 µM; 330,000 tested, 1.8% active; AID 485270; in the data active = inhibition mostly above about 38%, no sharp cut-off; inactive = mostly below about 40%
GPR7 antagonist – blocks human GPR7 receptor signaling; AID 1861; P48145; GPR7-expressing cells, fluorescence antagonist assay; inhibition, % at 4.4 µM; 290,000 tested, 1.1% active; in the data active = inhibition above about 16%, passing the limit was not always enough;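 also: cells stimulated with the agonist NPW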
Large screens that a line does not name were inactive.

Cc1cc(C)cc(-n2ccnc2SCC(=O)O)c1	GPR7 antagonist 30
COc1ccccc1NS(=O)(=O)c1ccc(-c2cnc(C3CC3)o2)cc1	none
O=C(O)Cc1ccc(OCc2ccc(Cl)nc2)cc1	none
COc1ccc(-c2[nH]ncc2-c2ccc(Cl)cc2)c(O)c1	CHO parental Ca 72
CC(C)OC(=O)CSc1nnc(-c2ccc([N+](=O)[O-])cc2)o1	OX1R antag-2 65
O=C(COC(=O)CN1C(=O)NC2(CCCC2)C1=O)Nc1ccc(C(F)(F)F)cc1[N+](=O)[O-]	OX1R antag-2 41 (no result: GPR7 antagonist)
COc1cccc2c1OCC(CN1CCN(CCC(C)C)C(CCO)C1)=C2 (stereo not given)	none
COc1ccc(CCNC(=O)C(=O)NCC2CCCN2S(=O)(=O)c2ccccc2)cc1 (stereo not given)	none (no result: GPR7 antagonist)
CN1CCN(C2=C(Cl)C(=O)c3ccccc3C2=O)CC1	none (no result: CHO parental Ca, OX1R antag-1, OX1R antag-2, GPR7 antagonist)
CCn1nc(C)cc1C(=O)N1CCc2c([nH]c3ccccc23)C1c1cc(F)ccc1F (stereo not given)	GPR7 antagonist 19
Clc1cc(Cl)cc(Nc2ncn[nH]2)c1	none
CC1=CC(=O)c2ccccc2C1=O	none
CCC1Oc2ccc(C)cc2N(CC(=O)NCCc2ccc(OC)c(OC)c2)C1=O (stereo not given)	OX1R antag-2 62
N#Cc1nccnc1S(=O)(=O)c1cccs1	CHO parental Ca 44, OX1R antag-2 109, GPR7 antagonist 18 (no result: MPTP block)
O=C(/C=C/c1ccc(Cl)c([N+](=O)[O-])c1)Nc1cccc(NC(=O)c2ccco2)c1	OX1R antag-2 57.6
Cc1cccc2[nH]c3c(N4CCC5(CC4)OCCO5)ncnc3c12	none
C=CCNC(=S)NC(=O)c1csc([N+](=O)[O-])c1	none
O=C(CN(Cc1ccco1)Cc1ccco1)Nc1cc(S(=O)(=O)N2CCCCC2)ccc1Cl	CHO parental Ca 48, OX1R antag-1 74 (no result: GPR7 antagonist)
Cc1nc2c(-c3ccc(F)cc3)cnn2c2c1CCC2	OX1R antag-2 54
CCOC(=O)c1cc2c(=O)n3ccccc3nc2n(CCCOC)c1=NC(C)=O	OX1R antag-2 51
COc1ccc(C2CC(C)(c3ccc(OC)cc3OC)Nc3ccccc3N2)c(OC)c1 (stereo not given)	CHO parental Ca 71.5, OX1R antag-1 38.0
NS(=O)(=O)c1ccc(N=Nc2ccc(O)c3ncccc23)cc1	none
Cc1cc(C(=O)CSc2nc3ccccc3o2)c(C)n1C1CC1	OX1R antag-1 41
NC(=O)Nn1c(CCC(=O)O)ccc1-c1ccc(Cl)cc1	none
Cc1c(C(=O)NNC(=O)c2ccccc2O)oc2ccc(Br)cc12	CHO parental Ca 64 (no result: GPR7 antagonist)
CCOc1ccc(CNC(=O)CCCn2nc(C)c3c(C)n(-c4ccc(C)cc4)nc3c2=O)cc1	none
CS(=O)(=O)C1=NSC2=NC(=O)/C(=C\c3ccc(OC(=O)c4ccco4)c(Br)c3)C(=N)N21	none
Cc1c(NC(=O)c2ccc([N+](=O)[O-])o2)cccc1-c1nc2ncccc2o1	OX1R antag-2 63
CSc1ccccc1NC(=S)Nc1ccc(S(N)(=O)=O)cc1	none
CCCC(=O)n1nc(-c2cccnc2)nc1NCc1ccccc1	none (no result: CHO parental Ca, OX1R antag-1, OX1R antag-2)
COc1ccc(S(=O)(=O)NCC2(N3CCOCC3)CCCCC2)cc1OC	none (no result: CHO parental Ca, OX1R antag-1, OX1R antag-2, GPR7 antagonist)
COc1ccc(CN(C(=O)CSc2nnc(-c3ccccc3F)o2)c2ccc(F)cc2)cc1	CHO parental Ca 26
Cc1ccc(-c2csc(N(C)C(=O)c3c(C)nn(-c4ccccc4)c3Cl)n2)cc1	none
Cc1noc(C)c1C(=O)OC(C)C(=O)Nc1ccc(S(=O)(=O)NC(C)C)cc1 (stereo not given)	none
COc1ccc(NC(=O)c2oc3ccccc3c2C)c(OC)c1	OX1R antag-2 53
O=S(=O)(NCc1csc(-c2cccnc2)n1)c1ccc(Cl)s1	OX1R antag-2 41
COC(=O)c1c(NC(=O)c2ccc([N+](=O)[O-])o2)sc2c1CCN(C(C)C)C2	OX1R antag-2 65
O=c1[nH]c(Cc2ccccn2)nc2scc(-c3ccccc3Cl)c12	none
COCCn1c(SCC(=O)N2CCCCC2)nc2c(c1=O)SCC2	none
COc1cccc(CN2CC(C(=O)NCc3ccc(Cl)s3)CCC2=O)c1 (stereo not given)	none (no result: CHO parental Ca, OX1R antag-1, OX1R antag-2)
Cc1cc(CN2CCC(n3nccc3NC(=O)c3ccccc3Cl)CC2)cc(C)c1O	none
CC(C)C[C@H]1CN=C(Nc2ccccc2)N1CCc1ccc(F)cc1	CHO parental Ca 57, OX1R antag-1 75 (no result: GPR7 antagonist)
COc1ccc(S(=O)(=O)N2CCN(C3CCN(Cc4ccccc4)CC3)CC2)cc1	none
NC(=O)c1ccc(Nc2nnc(-c3ccc(O)cc3)c3ccccc23)cc1	none
O=C(O)c1ccc(C(=O)c2ccc3c(c2)C(=O)N(Cc2ccco2)C3=O)cc1	OX1R antag-2 50
O=C(COc1ncnc2cc([N+](=O)[O-])ccc12)N(CCc1ccccc1)Cc1ccccc1	CHO parental Ca 72, OX1R antag-1 54
Cc1nc(Cl)c(C(=O)NCCc2ccccc2)c(C)c1[N+](=O)[O-]	none
O=C(C1CCN(S(=O)(=O)c2cc(Cl)ccc2Cl)CC1)N1CCCC1	none
O=C(Oc1ccc2ccccc2c1Br)N1CCCCCC1	CHO parental Ca 33
COc1ccc(CNC(=O)CN2C(=O)c3ccc([N+](=O)[O-])cc3C2=O)cc1	OX1R antag-2 76
COc1cc(Br)cc2cc(C(=O)OC3CCN(C)CC3)c(=O)oc12	OX1R antag-2 49
Nc1cc2c(cc1[N+](=O)[O-])OCCO2	OX1R antag-2 49
COc1ccc(NC(=O)c2cc(-c3ccco3)on2)cc1	CHO parental Ca 64
CC(C)(C)C(=O)O/N=C(\N)c1ccc([N+](=O)[O-])s1	none
Nc1c(Cl)ncnc1N/N=C/c1ccnc2ccccc12	none
O=C(Nc1ccc([N+](=O)[O-])c(NC(=O)c2cccnc2)c1)c1cccnc1	none (no result: GPR7 antagonist)
COc1ccc(CN2CCNC(=O)C2CC(=O)N2CCCO2)c(OC)c1 (stereo not given)	none
O=C(Oc1cccc(Nc2ncnc3ccccc23)c1)c1ccccc1Cl	CHO parental Ca 71, OX1R antag-1 53, OX1R antag-2 95
COCCCN1C(=O)c2ccc(C(=O)OCC(=O)N3CCN(c4ccccc4)CC3)cc2C1=O	OX1R antag-2 46 (no result: GPR7 antagonist)
NC(=O)COC(=O)c1ccc2c(c1)S(=O)(=O)c1ccccc1C2=O	OX1R antag-2 64
O=C(Nc1cc(Cl)ccc1-n1cncn1)c1ccc([N+](=O)[O-])o1	OX1R antag-2 48 (no result: GPR7 antagonist)
COc1ccc(-c2noc(CCCC(=O)N3CCN(c4cc(C)ccc4C)CC3)n2)cc1	none (no result: GPR7 antagonist)
CS(=O)(=O)O/N=C1\CCCCC1c1ccc([N+](=O)[O-])cc1[N+](=O)[O-] (stereo not given)	OX1R antag-2 49
O=C(COc1ncnc2ccccc12)NC1CCCC1	none (no result: GPR7 antagonist)
